Measured values: ChEMBL document CHEMBL3870325 (Bioorg Med Chem, 2017)

Assays:
[1] = biological target: T1, Epidermal growth factor receptor (Homo sapiens, UniProt P00533)
Histone deacetylase 1 = Histone deacetylase 1 (Homo sapiens, UniProt Q13547); experiment: Inhibition of HDAC1 (unknown origin) using acetylated peptide substrate preincubated for 15 mins followed by substrate addition measured after 60 mins by fluorescence analysis
cells [2] = type: functional, cell-based; conditions: Homo sapiens, BT-474, 48 h
[3] = biological target: T2, Receptor tyrosine-protein kinase erbB-2 (Homo sapiens, UniProt P04626); experiment: Inhibition of HER2 (unknown origin) assessed as remaining ATP level measured after 15 mins by luminescence analysis
T2 sequence (P04626 whole entry): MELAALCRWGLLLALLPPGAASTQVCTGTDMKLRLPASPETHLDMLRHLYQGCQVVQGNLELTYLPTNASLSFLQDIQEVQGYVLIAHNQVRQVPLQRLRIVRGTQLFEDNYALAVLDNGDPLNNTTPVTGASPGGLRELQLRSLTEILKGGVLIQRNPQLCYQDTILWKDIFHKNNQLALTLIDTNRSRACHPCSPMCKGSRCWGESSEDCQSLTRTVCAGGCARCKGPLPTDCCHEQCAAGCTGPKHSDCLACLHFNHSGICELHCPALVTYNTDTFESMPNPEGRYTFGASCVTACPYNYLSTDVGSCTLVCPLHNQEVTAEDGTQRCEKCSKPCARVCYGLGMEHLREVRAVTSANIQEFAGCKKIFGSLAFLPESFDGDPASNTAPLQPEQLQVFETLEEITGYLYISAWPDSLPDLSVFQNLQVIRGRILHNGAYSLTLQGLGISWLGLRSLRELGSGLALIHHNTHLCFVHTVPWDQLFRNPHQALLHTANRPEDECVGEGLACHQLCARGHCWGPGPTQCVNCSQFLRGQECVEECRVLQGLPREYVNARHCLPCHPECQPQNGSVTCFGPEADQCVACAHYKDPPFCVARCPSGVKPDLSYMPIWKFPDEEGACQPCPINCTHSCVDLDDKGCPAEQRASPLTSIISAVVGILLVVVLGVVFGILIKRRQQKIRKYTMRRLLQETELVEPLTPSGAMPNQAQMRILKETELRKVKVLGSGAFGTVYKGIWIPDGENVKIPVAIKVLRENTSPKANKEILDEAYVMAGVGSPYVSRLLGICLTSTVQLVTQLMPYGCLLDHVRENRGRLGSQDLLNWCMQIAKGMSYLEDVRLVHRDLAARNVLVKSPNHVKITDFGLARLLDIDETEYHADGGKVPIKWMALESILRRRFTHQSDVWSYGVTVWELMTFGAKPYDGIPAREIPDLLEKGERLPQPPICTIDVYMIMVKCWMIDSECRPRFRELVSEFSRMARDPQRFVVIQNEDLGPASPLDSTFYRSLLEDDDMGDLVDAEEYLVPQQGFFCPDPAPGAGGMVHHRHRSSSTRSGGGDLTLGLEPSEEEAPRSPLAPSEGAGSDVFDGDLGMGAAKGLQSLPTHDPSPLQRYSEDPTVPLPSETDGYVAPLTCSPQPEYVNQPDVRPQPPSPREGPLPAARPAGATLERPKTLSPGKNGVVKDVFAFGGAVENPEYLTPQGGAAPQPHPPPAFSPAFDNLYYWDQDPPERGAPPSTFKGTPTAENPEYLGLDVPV
Summary of the method: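 Kinase run as a contracted HTRF assay. Compounds in 3-fold dilution in 2.5% DMSO/kinase buffer, mixed with kinase and substrate, preincubated 15 min at RT. ATP added to start, reaction 30 min at RT. Stopped with Streptavidin-XL665 plus europium-cryptate TK antibody (1:100). Excitation 320 nm, 665/615 nm emission ratio. IC50 from inhibition curves, results from 2 assays.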

cells [4] = type: functional, cell-based; conditions: Homo sapiens, A549, 48 h
[5] = biological target: T3, Protein deacetylase HDAC6 (Homo sapiens, UniProt Q9UBN7); experiment: Inhibition of HDAC6 (unknown origin) using acetylated peptide substrate preincubated for 15 mins followed by substrate addition measured after 60 mins by fluorescence analysis
T3 sequence (Q9UBN7 whole entry): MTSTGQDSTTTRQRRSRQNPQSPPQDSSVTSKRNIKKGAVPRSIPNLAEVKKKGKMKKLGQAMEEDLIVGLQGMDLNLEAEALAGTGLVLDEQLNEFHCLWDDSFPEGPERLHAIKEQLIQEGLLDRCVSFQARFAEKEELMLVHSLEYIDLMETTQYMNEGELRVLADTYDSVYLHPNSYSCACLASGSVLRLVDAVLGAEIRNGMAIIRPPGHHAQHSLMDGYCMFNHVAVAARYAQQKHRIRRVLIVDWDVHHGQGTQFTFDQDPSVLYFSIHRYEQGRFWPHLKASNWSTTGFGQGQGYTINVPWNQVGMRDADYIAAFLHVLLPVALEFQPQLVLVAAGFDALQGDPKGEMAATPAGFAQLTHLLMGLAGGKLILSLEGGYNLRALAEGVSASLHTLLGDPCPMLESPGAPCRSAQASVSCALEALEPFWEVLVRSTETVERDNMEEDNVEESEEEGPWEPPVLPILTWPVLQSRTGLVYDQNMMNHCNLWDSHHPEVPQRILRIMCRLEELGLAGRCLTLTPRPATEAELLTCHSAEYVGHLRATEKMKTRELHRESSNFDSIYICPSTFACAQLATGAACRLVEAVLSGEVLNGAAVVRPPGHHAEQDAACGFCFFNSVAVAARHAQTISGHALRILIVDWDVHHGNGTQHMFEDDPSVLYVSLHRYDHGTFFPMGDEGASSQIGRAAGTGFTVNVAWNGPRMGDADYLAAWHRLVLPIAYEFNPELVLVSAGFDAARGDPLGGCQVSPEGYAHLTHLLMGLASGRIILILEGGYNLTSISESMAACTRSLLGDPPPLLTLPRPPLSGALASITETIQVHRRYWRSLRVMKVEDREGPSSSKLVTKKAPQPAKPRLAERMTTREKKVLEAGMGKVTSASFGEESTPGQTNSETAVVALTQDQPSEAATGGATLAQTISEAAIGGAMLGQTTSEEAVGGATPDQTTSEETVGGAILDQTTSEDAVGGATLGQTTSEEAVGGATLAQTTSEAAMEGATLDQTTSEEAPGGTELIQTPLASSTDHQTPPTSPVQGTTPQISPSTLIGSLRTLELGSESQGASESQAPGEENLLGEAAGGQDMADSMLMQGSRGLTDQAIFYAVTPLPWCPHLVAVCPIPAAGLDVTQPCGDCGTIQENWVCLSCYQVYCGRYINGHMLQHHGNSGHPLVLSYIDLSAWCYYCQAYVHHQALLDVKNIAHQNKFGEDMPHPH

cells [6] = conditions: Homo sapiens, A-431, 48 h
cells [7] = conditions: Homo sapiens, SK-BR-3, 48 h
cells [8] = conditions: Homo sapiens, NCI-H1975, 48 h
BT-474 [9] = experiment: Induction of apoptosis in human BT474 cells assessed as late apoptotic cells at 1 uM measured after 48 hrs by Annexin V-FITC/propidium iodide staining based flow cytometry (reference value: 0.32%); type: functional
BT-474 [10] = experiment: Induction of apoptosis in human BT474 cells assessed as late apoptotic cells at 5 uM measured after 48 hrs by Annexin V-FITC/propidium iodide staining based flow cytometry (reference value: 0.32%); type: functional
BT-474 [11] = experiment: Induction of apoptosis in human BT474 cells assessed as viable cells at 2.5 uM measured after 48 hrs by Annexin V-FITC/propidium iodide staining based flow cytometry (reference value: 96.76%); type: functional; conditions: BT-474, 48 h, read-out: Activity
[12] = biological target: T1, Epidermal growth factor receptor; experiment: Inhibition of EGFR in human A549 cells assessed as suppression of EGFR phosphorylation at Tyr1173 residue measured after 24 hrs by Western blot analysis; type: cell-based
Summary of the method: (§1)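 A549 cells treated 24 h across a dose range. Lysate protein (20-40 µg) run on 7.5%-15% SDS-PAGE and blotted to PVDF. Membranes blocked 2 h in TBST with 5% BSA. Primary antibody (p-EGFR Tyr1068, p-EGFR Tyr1173, total EGFR, acetyl-histone H3 Lys27) applied 8-12 h at 4°C. HRP secondary, chemiluminescent detection.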

[13] = biological target: T1, Epidermal growth factor receptor; conditions: A549, 0.5 uM
BT-474 [14] = experiment: Induction of apoptosis in human BT474 cells assessed as viable cells at 1 uM measured after 48 hrs by Annexin V-FITC/propidium iodide staining based flow cytometry (reference value: 96.76%); type: functional; conditions: BT-474, 48 h, read-out: Activity
BT-474 [15] = experiment: Induction of apoptosis in human BT474 cells assessed as necrotic cells at 2.5 uM measured after 48 hrs by Annexin V-FITC/propidium iodide staining based flow cytometry (reference value: 0.06%); type: functional
[16] = biological target: T1, Epidermal growth factor receptor; conditions: A549, 0.5 uM; remark: listed apart in the source
BT-474 [17] = experiment: Induction of apoptosis in human BT474 cells assessed as necrotic cells at 5 uM measured after 48 hrs by Annexin V-FITC/propidium iodide staining based flow cytometry (reference value: 0.06%); type: functional
BT-474 [18] = experiment: Induction of apoptosis in human BT474 cells assessed as early apoptotic cells at 5 uM measured after 48 hrs by Annexin V-FITC/propidium iodide staining based flow cytometry (reference value: 2.87%); type: functional
[19] = biological target: T1, Epidermal growth factor receptor; experiment: Inhibition of EGFR in human A549 cells assessed as suppression of EGFR phosphorylation at Tyr1068 residue measured after 24 hrs by Western blot analysis; type: cell-based
Summary of the method: as §1

[20] = biological target: T2, Receptor tyrosine-protein kinase erbB-2; conditions: BT-474, 25 uM
BT-474 [21] = experiment: Induction of apoptosis in human BT474 cells assessed as early apoptotic cells at 1 uM measured after 48 hrs by Annexin V-FITC/propidium iodide staining based flow cytometry (reference value: 2.87%); type: functional
[22] = biological target: T2, Receptor tyrosine-protein kinase erbB-2; conditions: BT-474, 1 uM
BT-474 [23] = experiment: Induction of apoptosis in human BT474 cells assessed as necrotic cells at 1 uM measured after 48 hrs by Annexin V-FITC/propidium iodide staining based flow cytometry (reference value: 0.06%); type: functional
BT-474 [24] = experiment: Induction of apoptosis in human BT474 cells assessed as early apoptotic cells at 2.5 uM measured after 48 hrs by Annexin V-FITC/propidium iodide staining based flow cytometry (reference value: 2.87%); type: functional
BT-474 [25] = experiment: Induction of apoptosis in human BT474 cells assessed as late apoptotic cells at 2.5 uM measured after 48 hrs by Annexin V-FITC/propidium iodide staining based flow cytometry (reference value: 0.32%); type: functional
A549 = experiment: Inhibition of HDAC in human A549 cells assessed as activation of H3 hyperacetylation measured after 24 hrs by Western blot analysis; type: cell-based
Summary of the method: as §1

BT-474 [26] = experiment: Induction of apoptosis in human BT474 cells measured after 48 hrs by Annexin V-FITC/propidium iodide staining based flow cytometry; type: functional, cell-based
BT-474 [27] = experiment: Induction of apoptosis in human BT474 cells assessed as viable cells at 5 uM measured after 48 hrs by Annexin V-FITC/propidium iodide staining based flow cytometry (reference value: 96.76%); type: functional; conditions: BT-474, 48 h, read-out: Activity

T1 sequence (P00533 whole entry): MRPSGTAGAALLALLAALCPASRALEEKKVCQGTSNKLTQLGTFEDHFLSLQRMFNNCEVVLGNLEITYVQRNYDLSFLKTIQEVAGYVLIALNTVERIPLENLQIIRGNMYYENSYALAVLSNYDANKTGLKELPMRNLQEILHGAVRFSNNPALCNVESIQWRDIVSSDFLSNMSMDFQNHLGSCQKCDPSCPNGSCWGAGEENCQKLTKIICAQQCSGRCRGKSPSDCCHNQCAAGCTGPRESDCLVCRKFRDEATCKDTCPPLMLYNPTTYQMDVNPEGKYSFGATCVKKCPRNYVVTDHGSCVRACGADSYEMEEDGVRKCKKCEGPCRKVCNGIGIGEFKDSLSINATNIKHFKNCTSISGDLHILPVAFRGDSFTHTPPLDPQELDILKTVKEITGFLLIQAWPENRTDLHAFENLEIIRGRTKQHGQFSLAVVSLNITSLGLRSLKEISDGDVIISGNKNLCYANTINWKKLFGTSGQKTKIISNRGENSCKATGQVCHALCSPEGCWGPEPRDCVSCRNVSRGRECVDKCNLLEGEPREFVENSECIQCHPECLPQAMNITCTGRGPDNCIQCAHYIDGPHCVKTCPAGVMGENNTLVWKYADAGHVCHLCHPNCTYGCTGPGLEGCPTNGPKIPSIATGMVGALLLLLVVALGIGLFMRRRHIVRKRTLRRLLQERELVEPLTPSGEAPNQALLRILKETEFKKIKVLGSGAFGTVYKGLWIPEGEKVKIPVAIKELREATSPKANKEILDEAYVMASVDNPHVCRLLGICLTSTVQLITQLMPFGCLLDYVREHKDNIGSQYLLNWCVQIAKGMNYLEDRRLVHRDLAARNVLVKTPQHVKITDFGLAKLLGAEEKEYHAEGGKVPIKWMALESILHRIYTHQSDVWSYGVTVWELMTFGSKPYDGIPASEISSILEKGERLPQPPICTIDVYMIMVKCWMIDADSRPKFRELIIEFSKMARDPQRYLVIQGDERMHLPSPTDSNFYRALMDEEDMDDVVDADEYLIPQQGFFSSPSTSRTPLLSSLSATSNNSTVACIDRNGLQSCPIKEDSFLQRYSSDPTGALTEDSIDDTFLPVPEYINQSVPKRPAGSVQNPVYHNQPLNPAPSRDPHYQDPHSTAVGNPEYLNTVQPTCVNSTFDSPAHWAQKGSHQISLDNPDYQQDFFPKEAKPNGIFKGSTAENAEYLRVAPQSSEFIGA
Histone deacetylase 1, sequence (Q13547 whole entry): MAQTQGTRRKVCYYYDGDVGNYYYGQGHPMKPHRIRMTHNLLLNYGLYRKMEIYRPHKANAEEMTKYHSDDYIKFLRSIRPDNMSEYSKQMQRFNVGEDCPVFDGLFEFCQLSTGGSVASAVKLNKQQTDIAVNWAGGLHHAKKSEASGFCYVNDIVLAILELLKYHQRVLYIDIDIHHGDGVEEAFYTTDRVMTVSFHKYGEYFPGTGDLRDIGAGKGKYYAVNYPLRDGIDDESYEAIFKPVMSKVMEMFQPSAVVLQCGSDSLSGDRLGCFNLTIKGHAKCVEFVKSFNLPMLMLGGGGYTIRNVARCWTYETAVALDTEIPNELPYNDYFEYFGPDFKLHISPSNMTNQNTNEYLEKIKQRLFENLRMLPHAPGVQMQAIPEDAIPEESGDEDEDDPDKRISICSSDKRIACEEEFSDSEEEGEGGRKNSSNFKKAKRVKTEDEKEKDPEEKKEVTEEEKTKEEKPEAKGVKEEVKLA

SMILES	IC50 [1] [µM]	IC50 (Histone deacetylase 1) [µM]	IC50 (cells [2]) [µM]	IC50 [3] [µM]	IC50 (cells [4]) [µM]	IC50 [5] [µM]	IC50 (cells [6]) [µM]	IC50 (cells [7]) [µM]	IC50 (cells [8]) [µM]	other results
Cc1ccc(Oc2ccc(Nc3ncnc4ccc(-c5cn(CCCCCC(=O)NO)nn5)cc34)cc2C)cn1	0.0064	0.0069	14.7	> 1	8.46	0.0129				
CS(=O)(=O)CCNCc1ccc(-c2ccc3ncnc(Nc4ccc(OCc5cccc(F)c5)c(Cl)c4)c3c2)o1 [LAPATINIB]			0.1		0.51 to 1.74		0.15	0.06	7.25	
O=C(CCCCCn1cc(-c2ccc3ncnc(Nc4cccc(Cl)c4F)c3c2)nn1)NO	0.00027	0.0014	> 50	0.386	> 50	0.0041				
O=C(CCCCCCn1cc(-c2ccc3ncnc(Nc4cccc(Cl)c4F)c3c2)nn1)NO	0.00012	0.00072	3.88	0.175	0.63	0.0032	0.49	0.69	8.05	Activity (BT-474 [9]): 5.1%; Activity (BT-474 [10]): 41.84%; viability at 2.5 µM (BT-474 [11]): 64.5%; inhibition [12]: Dose-dependent effect; inhibition [13]: 100%; viability at 1 µM (BT-474 [14]): 86.3%; Activity (BT-474 [15]): 0.89%; inhibition [16]: 100%; Activity (BT-474 [17]): 1.36%; Activity (BT-474 [18]): 22.02%; inhibition [19]: Dose-dependent effect; inhibition [20]: 100%; Activity (BT-474 [21]): 8.27%; inhibition [22]: 100%; Activity (BT-474 [23]): 0.34%; Activity (BT-474 [24]): 14.83%; Activity (BT-474 [25]): 19.73%; inhibition (A549): Dose-dependent effect; Activity (BT-474 [26]): Dose-dependent effect; viability at 5 µM (BT-474 [27]): 34.8%
O=C(CCCCCCC(=O)Nc1ccccc1)NO [VORINOSTAT]							2.29			
Cc1ccc(Oc2ccc(Nc3ncnc4ccc(-c5cn(CCCCCCC(=O)NO)nn5)cc34)cc2C)cn1	0.01	0.0052	4.41	> 1	16.5	0.0138				
O=C(CCCCCn1cc(-c2ccc3ncnc(Nc4ccc(F)c(Cl)c4)c3c2)nn1)NO	0.00065	0.007	26	0.166	> 50	0.0095				
O=C(CCCCCCn1cc(-c2ccc3ncnc(Nc4ccc(F)c(Cl)c4)c3c2)nn1)NO	0.00069	0.0026	3.63	0.177	0.51	0.0084	1.95	1.27	8.76	
